Assay outcomes from PubChem.
Sampled rows, rich in hits. Any-hit rate of the full collection: about 1.9%.
Efflux pump inh = blocks antifungal efflux pumps in multiplex yeast assay; S. cerevisiae Candida pump triplex, Nile Red efflux; inhibition, % at 10 µM; 330,000 tested, 0.44% active;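 active means plate passing quality check with inhibition over a set limit, or well fluorescence over plate mean plus 4 SD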;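 further: Nile Red retained in pooled yeast measured as flow cytometry median fluorescence; 0% = buffer negative control and 100% = Enniatin B positive control; higher means more Nile Red kept so more efflux inhibition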
ASAP1 GAP inh = inhibitors of human ASAP1 ArfGAP activity | Q9ULH1 | ASAP1-stimulated ARF1 GTP hydrolysis, GDP FP detection | inhibition, % at 16.5 µM | 360,000 tested, 0.19% active | AID 624377; in the data active means inhibition above about 25%;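 further: 0% = vehicle with enzyme and substrate and 100% = no enzyme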
Target sequence (Q9ULH1 325-724 limits assumed): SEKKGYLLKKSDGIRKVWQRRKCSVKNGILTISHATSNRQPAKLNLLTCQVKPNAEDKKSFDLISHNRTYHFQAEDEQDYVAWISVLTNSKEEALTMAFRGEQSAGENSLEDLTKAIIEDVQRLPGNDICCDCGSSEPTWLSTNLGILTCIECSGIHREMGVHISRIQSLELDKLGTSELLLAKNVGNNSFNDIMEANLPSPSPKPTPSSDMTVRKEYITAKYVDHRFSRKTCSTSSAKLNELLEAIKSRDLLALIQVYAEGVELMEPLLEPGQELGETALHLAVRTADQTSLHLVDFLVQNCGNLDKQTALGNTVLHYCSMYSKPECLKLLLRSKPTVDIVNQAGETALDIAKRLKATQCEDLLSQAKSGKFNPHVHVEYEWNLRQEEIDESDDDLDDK
Rtt109 Vps75 = inhibitors of Candida albicans Rtt109/Vps75 histone acetyltransferase | Q5AAJ8 | purified Rtt109/Vps75, ThioGlo CoA-SH fluorescence, 4 h | inhibition, % at 34.9 µM | 330,000 tested, 0.16% active;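 active means inhibition of at least 50% in every replicate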
FGF22 binding = shifts melting point of recombinant human FGF22; recombinant FGF22 thermal shift, SYPRO orange fluorescence; percent of sucrose octasulfate shift, DMSO zero; 340,000 tested, 1.5% active; activity (Tm shift, normalised), % at 9.99 µM; Q9HCT0;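 active means mean Tm shift, scaled 0 neutral to 100 positive control, at about 1.3% or above, every replicate too, limit read from the data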
Target sequence (Q9HCT0 whole entry, looked up): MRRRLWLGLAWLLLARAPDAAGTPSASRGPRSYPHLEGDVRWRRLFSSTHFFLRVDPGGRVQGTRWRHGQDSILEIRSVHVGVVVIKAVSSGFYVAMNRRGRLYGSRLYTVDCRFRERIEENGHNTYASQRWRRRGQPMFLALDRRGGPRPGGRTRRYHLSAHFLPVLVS
ARFGAP1 inh = inhibitors of rat ARFGAP1; Arfgap1-stimulated ARF1 GTP hydrolysis, GDP FP detection; 360,000 tested, 0.26% active; inhibition, % at 16.5 µM;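 active means inhibition above a per-plate limit, mean inhibition of low control wells plus 3 SD, cut at about 25% in these data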;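 further: 0% = DMSO wells with enzyme and 100% = wells lacking Arfgap1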
Target sequence (Q62848 1-136 limits assumed): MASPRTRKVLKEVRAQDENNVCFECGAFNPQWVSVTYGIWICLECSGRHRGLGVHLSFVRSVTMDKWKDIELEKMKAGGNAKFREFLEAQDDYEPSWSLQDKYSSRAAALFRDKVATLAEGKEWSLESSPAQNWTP
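System: truncated rat Arfgap1 GAP domain / Benchmarks: high control wells lacking Arfgap1, low control full reaction with DMSO / Times: compound-enzyme preincubation 20 min, reaction 120 min, detection 60 min, 25 °C / Repeats: one replicate per compound / Also added: human ARF1(Δ1-17)-GTP substrate / Measured by: Tracer-displacement fluorescence polarization with EDTA stop, 620/688 nm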
Yeast cmpd fluor = flagged as fluorescent in efflux inhibitor counter-screen | shares compounds with Efflux pump inh | S. cerevisiae AD/pABC3, compound fluorescence, flow cytometry | fluorescence ratio to DMSO, % at 10 µM | 1,700 tested, 4% active | AID 588517;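 active means fluorescence ratio to DMSO above its plate's cutoff, the plate mean ratio plus 5 SD, cut at about 210% in these data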;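 further: unstained yeast with no Nile Red so the signal is compound autofluorescence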
Mdr1 pump inh = blocks the Candida albicans Mdr1 efflux pump in yeast; shares compounds with Efflux pump inh; 1,700 tested, 1% active; S. cerevisiae AD/CaMDR1, Nile Red efflux, flow cytometry; AID 588518; inhibition, % at 10 µM; in the data active means inhibition above about 26%;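 further: 0% = DMSO vehicle and 100% = reference inhibitor; higher means more Nile Red retained so more efflux inhibition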
CaCdr2 efflux inh = blocks the Candida albicans Cdr2 efflux pump in yeast; S. cerevisiae AD/CaCDR2, Nile Red retention, flow cytometry; 1,700 tested, 4% active; Nile Red retention ratio vs DMSO, % at 10 µM; AID 588520; shares compounds with Efflux pump inh; in the data active means Nile Red retention ratio vs DMSO above about 190%;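 further: higher ratio means more blocking of Cdr2 efflux of the dye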
Cdr1 pump inh = inhibitors of Candida albicans Cdr1 efflux pump | shares compounds with Efflux pump inh | S. cerevisiae AD/CaCDR1, Nile Red efflux, flow cytometry | inhibition, % at 10 µM | 1,700 tested, 1% active;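 active means inhibition above the screen-wide mean plus twice its standard deviation, cut at about 32% in these data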
Numbers without * were called inactive; x = not tested or not shown.

SMILES	Efflux pump inh	ASAP1 GAP inh	Rtt109 Vps75	FGF22 binding	ARFGAP1 inh	Yeast cmpd fluor	Mdr1 pump inh	CaCdr2 efflux inh	Cdr1 pump inh
Cc1nn(-c2ccc([N+](=O)[O-])cc2)c2c1C(c1cccc(Br)c1)N1C(=N2)C(=O)Nc2ccccc21 (stereo unspecified)	0.9	-5.8	-1.8	x	-2.6	108.6	0.5	102.9	0.0
CCOc1ccccc1N1CCN(CC(=O)NC(=O)NCc2ccco2)CC1	0.1	4.0	0.4	0.0	12.5	x	x	x	x
COc1ccc(-c2nc(Cn3c(SCc4cccc(F)c4)nc4ccncc43)c(C)o2)cc1OC	0.5*	-1.9	-0.2	0.3	-2.5	107.8	0.6	106.0	0.0
Cc1noc(C)c1S(=O)(=O)N(C)C[C@H]1Oc2ccc(NC(=O)Cc3cn(C)c4ccccc34)cc2CC(=O)N([C@@H](C)CO)C[C@@H]1C	x	x	x	-0.3	x	x	x	x	x
COc1ccc(NC(=O)CSc2nc3c(c(=O)n2-c2ccccc2OC)SCC3)cc1	1.1*	4.4	-4.6	-0.2	4.1	79.0	0.0	93.2	-0.5
O=C(/C=C/c1ccccc1Cl)NCCc1ccccc1	3.3*	x	1.5	0.0	x	101.8	-0.2	112.0	0.1
Cc1cc(C)c(S(=O)(=O)Nc2ccc(O)c(Sc3ncn[nH]3)c2)cc1C	-0.1	10.3	8.3	-0.4	4.6	91.9	-0.2	91.1	0.0
Cc1ccc(/C=N/NC(=O)CSc2nc3ccccc3n2C)s1	0.1	6.6	0.5	x	11.2	x	x	x	x
COc1ccc(NC(=O)N2CCN(C(=O)C3CCCO3)CC2)cc1 (stereo unspecified)	-0.4	-5.1	3.2	-0.3	-4.1	x	x	x	x
CC(=O)Nc1cc(C(=O)N2CCCC2)ccc1Sc1ccc(C)cc1	-0.1	-1.6	-4.8	x	5.9	x	x	x	x
COC(=O)c1c(NC(=O)c2ccn(C)n2)sc2c1CCC2	-0.5	2.9	10.6	-0.2	3.1	102.2	-0.1	106.3	0.1
COc1ccc(N2CCN(C(=O)CCNC(=O)c3ccc(C(C)(C)C)cc3)CC2)cc1	0.1	6.5	6.0	42.3	4.2	x	x	x	x
Cc1cccc(NC(=O)CSc2nc(C)c(Cc3ccccc3)c(=O)[nH]2)c1C	2.1*	x	x	x	x	97.6	-0.4	100.7	0.2
CN(c1ccccc1)S(=O)(=O)c1cccc(C(=O)NC2CCCC2)c1	0.1	0.0	1.0	0.3	10.4	x	x	x	x
CCn1ncc(Br)c1C(=O)Nc1cc(C)cc(C)c1	6.5*	7.1	-17.5	x	0.1	107.9	0.0	106.0	0.0
COc1ccc(Br)cc1/C=C/C(=O)NC(=S)Nc1ccc(Cl)c(C(=O)O)c1	0.0	7.3	16.2	0.0	7.5	x	x	x	x
O=C(COC(=O)c1ccc(Cl)nc1)Nc1c(Cl)cccc1C(F)(F)F	0.5*	-8.5	2.9	-0.2	-6.5	91.9	-0.3	89.0	-0.1
CCOC(=O)N1CCN(C(=S)NC(=O)c2ccc(F)c(F)c2)CC1	1.6*	-4.0	-8.7	0.5	-0.2	95.3	-0.1	103.6	0.1
CCCNC(=O)C(Cc1ccccc1)NC(=O)c1ccccc1 (stereo unspecified)	-0.3	-0.5	-4.8	0.2	10.4	x	x	x	x
COc1ccc(NS(=O)(=O)c2cc(NC(=O)c3cccnc3Cl)ccc2N2CCCC2)cc1	0.5*	-1.2	24.8	0.2	-6.6	116.4	-0.2	99.3	0.1
COC(=O)c1cc(OC)c(OC)cc1NC(=O)c1cc(-c2ccccc2)nc2ccccc12	0.2	3.0	-9.9	x	-4.0	99.8	-0.1	101.8	0.0
COCO/C=C(\NC(C)=O)c1ccccc1	1.0*	12.2	-0.6	0.0	-0.4	114.6	-0.3	104.2	0.0
CCCNC(=O)C[C@H]1C[C@H]2c3cc(NS(=O)(=O)c4ccccc4)ccc3O[C@H]2[C@H](CO)O1	x	x	x	0.1	x	x	x	x	x
CCCC(C)NCC(=O)Nc1ccccc1-c1ccccc1 (stereo unspecified)	0.0	3.0	x	x	-3.8	x	x	x	x
COc1ccc2c3c(n(C)c2c1)[C@@H](CO)N(Cc1ccccc1F)CC31CCN(C(=O)C2CC2)CC1	x	x	x	-0.4	x	x	x	x	x
SMILES	Efflux pump inh	ASAP1 GAP inh	Rtt109 Vps75	FGF22 binding	ARFGAP1 inh	Yeast cmpd fluor	Mdr1 pump inh	CaCdr2 efflux inh	Cdr1 pump inh
Cc1ccc(C(=O)N2CCN(c3ccc(NC(=O)CSc4ccc(Cl)cc4)cc3)CC2)cc1	8.0*	-9.5	2.2	x	8.2	104.6	-0.2	110.1	-0.1
COc1ccc(CNC(=S)Nc2cccc(OC)c2)cc1	0.0	1.8	1.3	-0.1	4.2	x	x	x	x
COc1ccc(/C=C(\C#N)C(=O)Nc2cc(S(=O)(=O)N3CCCCC3)ccc2N2CCCCC2)cc1	0.5*	-1.0	-6.3	x	10.0	126.1	-0.2	114.1	0.3
CCS(=O)(=O)c1nc(S(=O)(=O)c2ccc(C)cc2)c(N2CCN(C)CC2)s1	0.1	11.3	2.7	-0.1	16.6	x	x	x	x
C[C@@H]1CN([C@H](C)CO)C(=O)c2cc(-c3cccc(F)c3)cnc2O[C@@H]1CN(C)CC1CCOCC1	x	x	x	0.4	x	x	x	x	x
Cc1ccc(-c2c(C)n([O-])c3c([n+]2=O)CCCC3)cc1	0.0	-5.5	7.0	-0.1	4.9	x	x	x	x
CCOC(=O)c1c(NC(=O)c2cnn3c2NC(c2cccc(OC)c2)CC3C(F)(F)F)sc2c1CCCC2 (stereo unspecified)	0.1	-1.8	-2.7	x	14.8	x	x	x	x
O=S(=O)(CCNCCc1ccccc1)NC1CCCCC1	x	-5.3	-1.7	0.1	4.0	x	x	x	x
C=CCn1c(=O)[nH]c2nc3cc(N=CN(C)C)c(C)cc3nc2c1=O	1.7*	5.7	8.2	0.0	-9.0	147.4	-0.2	86.9	-0.1
O=S(=O)(Nc1ccccc1)c1ccc(NS(=O)(=O)c2c(F)cccc2F)cc1	-0.1	0.2	-13.0	0.0	-2.7	x	x	x	x
N/C(=N\N=C\c1cccs1)SC1CC(=O)N(c2cccc([N+](=O)[O-])c2)C1=O (stereo unspecified)	-0.1	-2.8	-10.4	0.3	11.6	x	x	x	x
Cc1ccc2occ(-c3nn[nH]n3)c(=O)c2c1	-0.1	-4.1	-4.3	-0.7	8.9	x	x	x	x
CC(C)NC(=O)Nc1ccc2c(c1)C(=O)N([C@H](C)CO)C[C@H](C)[C@@H](CN(C)C(=O)Nc1cccc3ccccc13)O2	x	x	x	0.1	x	x	x	x	x
Cc1ccc(S(=O)(=O)N(C)C[C@H]2Oc3cc(C4=CCCC4)ccc3S(=O)(=O)N([C@@H](C)CO)C[C@@H]2C)cc1	x	x	x	0.3	x	x	x	x	x
